Screening results deposited in PubChem BioAssay by several laboratories.
Platelet DG rel: modulates dense granule release in human platelets | 300,000 tested, 0.22% active | human platelet-rich plasma, SFLLRN dense granule ATP release, luminescence | AID 1663 | inhibition, %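 (compounds screened at 7.5 µM in platelet-rich plasma)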;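 active = mean replicate score, as percent of positive control, at or above 50; inconclusive = mean below 50 but at least one replicate at or above 50; inactive = mean and every replicate below 50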
STAT1 blocker: reduces IFN-gamma driven STAT1 reporter signal. inhibition, % at 5.5 µM. NIH 3T3 STAT1-luciferase reporter, luminescence. 200,000 tested, 0.35% active;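 active = inhibition above a set limit, the mean inhibition across all tested compounds plus 3 SD, cut at about 34% in these data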
PPC-1+TRAIL kill: PPC-1 cancer cell killing with TRAIL present. cell killing (% activity), % at 4 µM or 5 µM. AID 1443. PPC-1 cells + TRAIL, ATPLite viability luminescence. 220,000 tested, 0.41% active;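 active = cell killing above 50% in the first pass at 4 µM, then a duplicate retest at 5 µM averaging 50% or more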
Lipid droplet: hepatic lipid droplet formation modulation. inhibition, % at 6.5 µM. 240,000 tested, 0.4% active. AML12 mouse hepatocytes, oleate lipid droplets, BODIPY imaging. AID 1656;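 active = lipid droplet intensity inhibited by at least 50%, with more than 500 cells counted; inconclusive = wells with under 300 cells, treated as cytotoxic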
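Material – mouse AML12 hepatocyte cell line, fixed after treatment · Compound dosing – one dose, 6.5 µM compound · Times – compound with oleate, overnight · Measured by – Image-based BODIPY and DAPI two-channel analysis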
H9c2 TAG inh: inhibitors of triacylglycerol accumulation | AID 651582 | H9c2 cells, Nile Red lipid (TAG) fluorescence; cells loaded with 200 µM oleic acid | inhibition, % at 12.5 µM | 230,000 tested, 0.66% active;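 active = pattern-corrected inhibition of lipid staining of at least 50% with the nuclear-stain viability signal not falling by more than 50%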
STAT3 inh-1: STAT3 signaling inhibition; U3A cells, IL-6 STAT3-luciferase reporter, luminescence; host cell line lacks STAT1; inhibition, % at 5.5 µM; 190,000 tested, 0.89% active;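 active = inhibition above the mean inhibition across all screened compounds plus 3 SD, cut at about 44% in these data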
STAT3 inh-2: STAT3 inhibition, confirmation assay; inhibition, % at 5.7 µM; shares compounds with STAT3 inh-1; U3A cells, IL-6 STAT3 luciferase reporter, luminescence; cell line lacks STAT1; 1,200 tested, 45% active;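 active = inhibition above the hit cutoff computed for the primary STAT3 screen, cut at about 44% in these data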
NFkB inh STAT3ct: NF-kappaB inhibition in STAT3 inhibitor counter-screen; AID 1308; HEK293T NF-kB luciferase reporter, TNF-alpha induced; shares compounds with STAT3 inh-1; 1,200 tested, 36% active; inhibition, % at 5.7 µM;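 active = inhibition above the mean of solvent-only control wells plus 3 SD, cutoff set per campaign, cut at about 13% in these data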
STAT1 inh STAT3c: STAT1 inhibition in STAT3 inhibitor counter-screen; shares compounds with STAT3 inh-1; NIH 3T3 STAT1-luciferase reporter, IFN-gamma induced, luminescence; inhibition, % at 5.7 µM; 1,200 tested, 27% active;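 active = inhibition above the mean plus 3 SD of solvent-only control wells, limit set per screening run, cut at about 16% in these data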
PPC1 cytotox: kills PPC-1 cells. shares compounds with PPC-1+TRAIL kill. PPC-1 viability, ATPlite luminescence, overnight. cytotoxicity, % at 5 µM. 1,200 tested, 50% active. AID 1447;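 active = reconfirmed compounds whose average cytotoxicity reaches 50% or more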
Lipid drop inh: hepatic lipid droplet formation inhibition, confirmed; shares compounds with Lipid droplet; AML12 mouse hepatocytes, BODIPY lipid droplet imaging; droplets induced with 100 µM oleic acid; inhibition, % at 5.2 µM; 870 tested, 65% active; AID 463183;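 active = inhibition of lipid droplet metric at least 50%, with more than 300 cells in each of four replicates; inconclusive = wells under 300 cells, flagged as toxic or low count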
AML12 cytotox: toxic to AML12 mouse hepatocytes in counter-screen. shares compounds with Lipid droplet. DAPI nuclear morphology cytotoxicity imaging; stronger effect = higher value; cells fed 100 µM oleate overnight. z-score at 5 µM. 870 tested, 3% active; in the data active = z-score above about 6.3;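 also: compound exposure lasted overnight at 37 °C before fixation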
Numbers stand for hits; 0 = inactive; ? = inconclusive; - = not tested or not shown. Most compounds without a hit are left out; they make up all but 1.5% or so of the library.

SMILES	Platelet DG rel	STAT1 blocker	PPC-1+TRAIL kill	Lipid droplet	H9c2 TAG inh	STAT3 inh-1	STAT3 inh-2	NFkB inh STAT3ct	STAT1 inh STAT3c	PPC1 cytotox	others
CCCNC(=O)c1ccc(-c2nc3ccccc3s2)s1	0	0	70	0	0	75	45	0	0	77
CCCCCCn1c2c(c(=N)c3c1CCC3)CCC2	0	0	0	0	-	81	82	35	27	0
CCNC(=O)C1(C)CCCN(C(=O)C2(c3ccc(Cl)cc3)CCCC2)C1 (stereo unspecified)	-	-	-	-	0	-	-	-	-	-
COc1cccc(/C=C/C(=O)Nc2ccc3c(c2)OCCO3)c1OC	0	0	70	0	0	66	0	0	0	66
CCOc1ccc(Cl)cc1-c1cc(C(=O)NC2CCCCC2)[nH]n1	-	-	-	-	0	-	-	-	-	-
CCOC(=O)C1CCN(S(=O)(=O)c2ccc(NC(=O)OC)cc2)CC1	-	0	0	0	0	0	-	-	-	0
CCCCCCCCCn1c2c(c(=N)c3c1CCC3)CCC2	0	0	0	0	0	82	85	59	30	0
Cc1csc(NC(=O)c2cc3c(s2)CCCC3)n1	-	0	66	-	0	86	55	0	0	69
CCOCCCNC(=O)C1CCN(S(=O)(=O)c2ccc(C)cc2)CC1	0	0	0	0	-	0	-	-	-	0
Cn1c2nc(=O)n(-c3ccccc3)c(=O)c-2nc2c1CCCC2	-	-	-	-	0	-	-	-	-	-
O=C(Nc1ccc(N2CCOCC2)cc1)c1cn2ccccc2n1	68	0	81	-	-	76	0	0	0	82
CCCOc1ccc(-c2nnc(-c3ccco3)o2)cc1	0	0	0	-	-	78	0	0	0	0
CCN(CC)CCCNc1cc2n(c(=O)n1)CCc1cc(OC)c(OC)cc1-2	0	0	0	-	-	0	-	-	-	-
NC(=O)c1ccccc1N/C=C/C(=O)c1ccc(Cl)cc1Cl	52	0	81	-	0	62	0	0	0	81
Cc1nnc(NC(=O)c2sc3ccccc3c2Cl)s1	0	0	81	-	0	66	45	13	19	81
c1ccc(-c2cn3c4c(sc3n2)CCCC4)cc1	0	0	82	0	0	82	59	50	0	83
CC1(C(=O)NS(=O)(=O)c2ccc(F)cc2F)CCN1C(=O)c1ccccc1 (stereo unspecified)	-	-	-	-	0	-	-	-	-	-
c1ccc2sc(NN=C3CCCCCC3)nc2c1	0	34	61	0	0	75	0	0	0	64
O=C(O)Cn1ncc2ccccc2c1=O	0	0	0	0	0	0	-	-	-	-
C/C(=N\NC(=O)c1ccc(Cl)cc1)c1cccs1	0	0	63	0	0	59	0	0	0	64
CCCCCCCn1c2c(c(=N)c3c1CCC3)CCCC2	0	0	0	0	0	81	88	37	28	0
c1ccc(OCCNc2ccn3nc(-c4ccc(OCCN5CCOCC5)cc4)cc3n2)cc1	-	-	-	-	0	-	-	-	-	-
Cc1cc(N2CCOCC2)n2ncc(-c3ccccc3)c2n1	0	0	0	0	-	66	0	0	0	0
CCOc1ccc(-c2ccc(SCC)nn2)cc1	-	0	60	0	0	72	0	0	0	57
CCC(=O)N1CCCC(C)(C(=O)NS(=O)(=O)c2ccccc2Cl)C1 (stereo unspecified)	-	-	-	-	0	-	-	-	-	-
SMILES	Platelet DG rel	STAT1 blocker	PPC-1+TRAIL kill	Lipid droplet	H9c2 TAG inh	STAT3 inh-1	STAT3 inh-2	NFkB inh STAT3ct	STAT1 inh STAT3c	PPC1 cytotox	others
Cc1cc(C(=O)CN2C(=O)c3ccccc3S2(=O)=O)c(C)n1-c1ccccc1	0	0	0	65	0	59	78	16	58	0	Lipid drop inh=0;AML12 cytotox=0
CNS(=O)(=O)c1cccc(C(=O)OCC(=O)Nc2ccc(-c3nc4ccc(C)cc4s3)cc2)c1	0	0	0	0	0	68	0	0	0	0
CC(C)C(=O)N1CCCC1(C)C(=O)Nc1ccccc1 (stereo unspecified)	-	-	-	-	0	-	-	-	-	-
O=C(CCNS(=O)(=O)c1ccccc1)NNC(=O)c1cccc(Cl)c1	-	-	-	-	0	-	-	-	-	-
CN1CCN(CCCNC(=O)c2nnc(Cc3c(F)cccc3Cl)o2)CC1	0	0	0	0	-	0	-	-	-	0
Cc1nc(-c2ccc(NC(=O)c3ccccc3)cc2)cs1	0	0	64	0	0	71	0	0	0	61
CCc1ccc(C(O)c2ncc(-c3ccc(Cl)cc3)[nH]2)cc1 (stereo unspecified)	-	-	-	-	0	-	-	-	-	-
COc1ccc2[nH]c3c(c2c1)CCN1C(=O)C(CC(=O)NCCC2=CCCCC2)C[C@H](C(=O)N2CCOCC2)[C@@]31CCC1CCCC1 (stereo partly specified)	-	-	-	-	0	-	-	-	-	-
O=C(CSc1nnc(NC(=O)c2ccc3c(c2)OCO3)s1)NCc1ccco1	-	0	80	0	0	53	0	0	0	80
O=C1C(=C2SCCCS2)CC/C1=C\c1ccc(F)cc1	0	0	90	-	0	115	93	81	0	90
COc1cccc(-c2cc(C(=O)Nc3cccc(O)c3)no2)c1	0	0	56	-	-	89	50	0	0	55
C#CC(=O)N(c1ccc(OC)c(OC)c1)C(C(=O)NC1CCCC1)c1cccs1 (stereo unspecified)	0	36	98	110	-	108	89	19	32	98	Lipid drop inh=?;AML12 cytotox=35
Fc1ccc(-[n+]2nc(Nc3ccccc3)sc2-c2c3ccccc3cc3ccccc23)cc1	0	-	-	0	-	-	-	-	-	-
O=C(Nc1nsc(-c2ccccc2)n1)c1cccs1	0	0	0	0	0	45	0	0	0	0
CC(C)Sc1nc(SCC(=O)NCc2ccco2)c2c3c(sc2n1)COC(C)(C)C3	0	0	0	-	0	0	-	-	-	-
O=C(N/N=C/c1ccc2ncccc2c1)c1ccco1	0	0	68	0	-	67	0	0	0	70
Cn1c(C(=O)Nc2ccc3c(c2)OCCO3)cc2sccc21	0	0	0	-	-	0	-	-	-	0
CCSc1ccc(-c2ccc(C)cc2)nn1	0	0	50	0	0	47	0	0	0	51
Cc1cc(C)c(C#N)c(SCc2nnc(-c3ccccc3[N+](=O)[O-])o2)n1	0	0	0	0	0	0	-	-	-	-
CCOc1cccc(Nc2cc3n(c(=O)n2)CCc2cc(OC)c(OC)cc2-3)c1	0	0	0	-	-	0	-	-	-	-
COc1ccc(C(=O)NC(Nc2ccc(C)cc2)C(Cl)(Cl)Cl)cc1 (stereo unspecified)	0	0	0	0	-	0	-	-	-	-
Cc1ccccc1Nc1nc(N)c2ccccc2n1	58	0	58	0	0	61	0	0	0	54
